{"data": "Assay results pooled from the literature", "cell line": "LNCaP", "read-out": "cell growth or viability", "note": "Compare with care: the assays were run in different laboratories."}
{"SMILES": "O=C(CCCCCCC(=O)Nc1ccc(CCF)cc1)NO", "technique": "MTT", "time": "72 h", "quantity": "GI50", "value": "4.8 µM"}
{"SMILES": "CC(O)(CS(=O)(=O)c1ccc(F)cc1)C(=O)Nc1ccc(C#N)c(C(F)(F)F)c1 (stereo not shown)", "technique": "XTT", "time": "7 days", "quantity": "IC50", "value": "4.6 µM"}
{"SMILES": "COc1cc(C(=O)c2csc(-c3ccccc3)n2)cc(OC)c1OC", "technique": "SRB", "time": "96 h", "quantity": "IC50", "value": "0.028 µM"}
{"SMILES": "CNC(=O)c1ccc(N2C(=S)N(c3ccc(C#N)c(C(F)(F)F)c3)C(=O)C2(C)C)cc1F", "technique": "MTT", "quantity": "GI50", "value": "13.7 µM"}
{"SMILES": "COC1=CC(=O)N(C(=O)[C@@H](CCC(Cl)(Cl)Cl)NC(=O)C(C)(C)C)[C@@H]1CCC(Cl)Cl", "technique": "resazurin", "time": "96 h", "quantity": "IC50", "value": "6.9 µM"}
{"SMILES": "C[C@]12CC[C@H](O)CC1=CC[C@@H]1[C@@H]2CC[C@]2(C)C(c3cccnc3)=CC[C@@H]12", "technique": "MTT", "quantity": "GI50", "value": "11.2 µM"}
{"SMILES": "O=C(CCCCCCC(=O)Nc1ccccc1)NO", "technique": "MTT", "time": "72 h", "quantity": "GI50", "value": "5.2 µM"}
{"SMILES": "O=C(O)/C=C/c1cccc(C(c2c[nH]c3ccccc23)c2c[nH]c3ccccc23)c1", "technique": "MTT", "time": "48 h", "quantity": "IC50", "value": "43 µM"}
{"SMILES": "CC(C)C[C@H](NC(=O)[C@H](Cc1ccccc1)NC(=O)c1cnccn1)B(O)O", "technique": "ATP luminescence", "quantity": "IC50", "value": "0.019 µM"}
{"SMILES": "FC(F)(F)c1ccc(C(c2c[nH]c3ccccc23)c2c[nH]c3ccccc23)cc1", "technique": "MTT", "tested at": "20 µM", "time": "48 h", "quantity": "inhibition", "value": "97%"}
{"SMILES": "COc1ccc2c(N(C)c3ccc(/C(C)=N/OCCN)cc3)c3c(Cl)coc3nc2c1", "technique": "trypan blue", "time": "72 h", "quantity": "IC50", "value": "0.235 µM"}
{"SMILES": "Cn1cc(C(c2ccc(C(=O)O)cc2)c2cn(C)c3ccccc23)c2ccccc21", "technique": "MTT", "time": "48 h", "quantity": "IC50", "value": "36 µM"}
{"SMILES": "COc1cc(Nc2nccc(-c3cnn4nc(OC)ccc34)n2)cc(C(F)(F)F)c1", "technique": "ATP luminescence", "quantity": "IC50", "value": "0.47 µM"}
{"SMILES": "CC(=O)O[C@@]12CO[C@@H]1C[C@H](O)[C@@]1(C)C(=O)[C@H](O)C3=C(C)[C@@H](OC(=O)[C@H](O)[C@@H](NC(=O)OC(C)(C)C)c4ccccc4)C[C@@](O)([C@@H](OC(=O)c4ccccc4)[C@H]21)C3(C)C", "technique": "trypan blue", "quantity": "IC50", "value": "0.001 µM"}
{"SMILES": "O=C(O)C(c1c[nH]c2ccccc12)c1c[nH]c2ccccc12", "technique": "MTT", "tested at": "100 µM", "time": "48 h", "quantity": "inhibition", "value": "34%"}
{"SMILES": "C[C@]12CC[C@H](O)CC1=CC[C@@H]1[C@@H]2CC[C@]2(C)C(n3cnc4ccccc43)=CC[C@@H]12", "technique": "XTT", "time": "7 days", "quantity": "IC50", "value": "2.6 µM"}
